From ChEMBL document CHEMBL4321862, “Application of Bivalent Bioisostere Concept on Design and Discovery of Potent Opioid Receptor Modulators” (J Med Chem, 2019)
pEC50, pKi: −log10 of the molar value. The source made the active and inactive calls.

Tests used:
[1] = molecular target: Kappa-type opioid receptor (Mus musculus, UniProt P33534); test: Displacement of [3H]-[…] from mouse kappa opioid receptor expressed in CHO cells incubated for […] by competitive radioligand binding assay; format: cell-based
[2] = molecular target: Delta-type opioid receptor (Homo sapiens, UniProt P41143); test: Displacement of [3H]-[…] from human delta opioid receptor expressed in CHO cells incubated for […] by competitive radioligand binding assay; format: cell-based
[3] = molecular target: Mu-type opioid receptor (Mus musculus) (UniProt P42866); test: Agonist activity at recombinant mouse mu opioid receptor expressed in CHO cell membrane assessed as [35]-GTPgammaS binding incubated for […] by scintillation counting method relative to DAMGO
[4] = Selectivity index, ratio of Ki for mouse kappa opioid receptor expressed in CHO cells to Ki for mouse mu opioid receptor expressed in CHO cells
[5] = molecular target: T1, Mu-type opioid receptor (Mus musculus, UniProt P42866); test: Agonist activity at recombinant mouse mu opioid receptor expressed in CHO cell membrane assessed as [35]-GTPgammaS binding incubated for […] by scintillation counting method
[6] = molecular target: T1, Mu-type opioid receptor; test: Displacement of [3H]-Naloxone from mouse mu opioid receptor expressed in CHO cells incubated for […] by competitive radioligand binding assay; format: cell-based
[7] = Selectivity index, ratio of Ki for human delta opioid receptor expressed in CHO cells to Ki for mouse mu opioid receptor expressed in CHO cells
[8] = molecular target: Mu-type opioid receptor (Mus musculus) (UniProt P42866); test: Agonist activity at mouse mu opioid receptor expressed in CHO cells assessed as inhibition of forskolin-induced cAMP formation incubated for 8 min followed by forskolin stimulation by ELISA; format: functional, cell-based
Summary of the method: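 mMOR-CHO cells grown to confluency, pre-incubated 30 min at 37°C with 1 mM IBMX, 200 μM Ro 20-1724, bovine serum albumin and 20 mM HEPES (pH 7.2-7.5). Ligand then added with 10 μM forskolin for 8 min at 37°C. Media removed, cells rinsed with PBS, cAMP measured by ELISA. DMEM/F12 used as solvent throughout.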

[9] = tested on: Mus musculus; test: Antinociceptive activity in Swiss Webster mouse assessed as increase in latency to tail withdrawal at 10 mg/kg, sc observed for 20 mins by warm water tail withdrawal assay; format: functional, organism-based
Summary of the method: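 Male Swiss Webster mice, 25–30 g, n = 5 per group, baseline tail latency 2–4 s accepted. Compound given s.c. in saline or water. Tail immersed in 56 ± 0.1 °C water 20 min post-dose, 10 s cutoff. %MPE = [(test − control)/(10 − control)] × 100. Saline and morphine as controls.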

[10] = tested on: Mus musculus; test: Inhibition of morphine-induced antinociceptive activity in Swiss Webster mouse assessed as decrease in latency to tail withdrawal at 10 mg/kg, sc administered 5 mins before morphine stimulation observed for 20 mins by warm water tail withdrawal assay; format: functional, organism-based
Summary of the method: (§1)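 Male Swiss Webster mice, n ≥ 5, baseline latency 2–4 s. Test compound given s.c. 5 min before morphine 10 mg/kg. Tail immersion at 56 ± 0.1 °C 20 min after morphine, 10 s cutoff, %MPE per mouse.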

[11] = tested on: Mus musculus; test: Inhibition of morphine-induced antinociceptive activity in subcutaneously dosed Swiss Webster mouse assessed as decrease in latency to tail withdrawal administered 5 mins before morphine stimulation observed for 20 mins by warm water tail withdrawal assay; format: functional; summary of the method: as §1

Row | SMILES | pKi [1] | pKi [2] | Emax [3] [%] | Ratio Ki [4] | pEC50 [5] | pKi [6] | Ratio Ki [7] | Emax [8] [%] | Activity [9] | inhibition [10] | AD50 [11] [mg/kg]
1 | Cl.O=C(N[C@H]1CC[C@@]2(O)[C@H]3Cc4ccc(O)c5c4[C@@]2(CCN3CC2CC2)[C@H]1O5)c1cccc2sccc12 | 8.63 | 8.16 | 16.1 | 9 | 8.98 | 9.59 | 26.3 |  |  |  | 
2 | Cl.O=C(N[C@H]1CC[C@@]2(O)[C@H]3Cc4ccc(O)c5c4[C@@]2(CCN3CC2CC2)[C@H]1O5)c1ccc2sccc2c1 | 8.66 | 7.93 | 18.9 | 5.6 | 8.61 | 9.41 | 30.4 |  |  |  | 
3 | Cl.O=C(N[C@@H]1CC[C@@]2(O)[C@H]3Cc4ccc(O)c5c4[C@@]2(CCN3CC2CC2)[C@H]1O5)c1coc2ccccc12 | 9.52 | 7.99 | 43.2 | 2.3 | 9.33 | 9.89 | 79.2 |  |  |  | 
4 | Cl.O=C(N[C@@H]1CC[C@@]2(O)[C@H]3Cc4ccc(O)c5c4[C@@]2(CCN3CC2CC2)[C@H]1O5)c1csc2ccccc12 | 9.32 | 7.73 | 29.9 | 3.4 | 9.43 | 9.85 | 133.21 |  |  |  | 
5 | Cl.O=C(N[C@@H]1CC[C@@]2(O)[C@H]3Cc4ccc(O)c5c4[C@@]2(CCN3CC2CC2)[C@H]1O5)c1cccc2sccc12 | 9.12 | 7.62 | 23.1 | 4.7 | 9.49 | 9.80 | 150.3 |  |  |  | 
6 | Cl.O=C(N[C@H]1CC[C@@]2(O)[C@H]3Cc4ccc(O)c5c4[C@@]2(CCN3CC2CC2)[C@H]1O5)c1ccc2ccoc2c1 | 8.78 | 7.51 | 30.5 | 5.7 | 8.65 | 9.54 | 105.8 |  |  |  | 
7 | Cl.O=C(N[C@H]1CC[C@@]2(O)[C@H]3Cc4ccc(O)c5c4[C@@]2(CCN3CC2CC2)[C@H]1O5)c1ccc2ccsc2c1 | 8.43 | 7.65 | 18.1 | 13.3 | 8.52 | 9.55 | 79.6 |  |  |  | 
8 | C[C@@H](NC(=O)[C@@H](N)Cc1ccc(O)cc1)C(=O)NCC(=O)N(C)[C@@H](Cc1ccccc1)C(=O)NCCO |  |  |  |  |  |  |  | 82.4 |  |  | 
9 | Cl.O=C(N[C@@H]1CC[C@@]2(O)[C@H]3Cc4ccc(O)c5c4[C@@]2(CCN3CC2CC2)[C@H]1O5)c1cc2ccccc2o1 | 9.64 | 8.71 | 64.5 | 1.4 | 9.41 | 9.80 | 12.1 |  | Active |  | 
10 | Cl.O=C(N[C@@H]1CC[C@@]2(O)[C@H]3Cc4ccc(O)c5c4[C@@]2(CCN3CC2CC2)[C@H]1O5)c1ccc2ccoc2c1 | 9.52 | 7.91 | 21.1 | 1.7 | 9.23 | 9.74 | 68.1 |  | Active |  | 
11 | Cl.O=C(N[C@@H]1CC[C@@]2(O)[C@H]3Cc4ccc(O)c5c4[C@@]2(CCN3CC2CC2)[C@H]1O5)c1ccc2sccc2c1 | 9.68 | 8.87 | 75.4 | 1.5 | 9.72 | 9.85 | 9.7 |  | Active |  | 
12 | Cl.O=C(N[C@H]1CC[C@@]2(O)[C@H]3Cc4ccc(O)c5c4[C@@]2(CCN3CC2CC2)[C@H]1O5)c1ccc2occc2c1 | 8.37 | 7.54 | 17.7 | 12.1 | 8.43 | 9.46 | 82.9 |  |  | Active | 2.03
